# Calls of active or inactive are those of the source. The calls are words filed in the database; no cut-off is given here.
# Assays:
# Type in all cases: functional, cell-based
# [1] = molecular target: T1, Urotensin-2 receptor (Homo sapiens) (UniProt Q9UKP6); test: Agonist activity at human urotensin-2 receptor transfected in NIH3T3 cells after 5 days by R-SAT assay relative to urotensin-2
# T1 sequence (whole entry): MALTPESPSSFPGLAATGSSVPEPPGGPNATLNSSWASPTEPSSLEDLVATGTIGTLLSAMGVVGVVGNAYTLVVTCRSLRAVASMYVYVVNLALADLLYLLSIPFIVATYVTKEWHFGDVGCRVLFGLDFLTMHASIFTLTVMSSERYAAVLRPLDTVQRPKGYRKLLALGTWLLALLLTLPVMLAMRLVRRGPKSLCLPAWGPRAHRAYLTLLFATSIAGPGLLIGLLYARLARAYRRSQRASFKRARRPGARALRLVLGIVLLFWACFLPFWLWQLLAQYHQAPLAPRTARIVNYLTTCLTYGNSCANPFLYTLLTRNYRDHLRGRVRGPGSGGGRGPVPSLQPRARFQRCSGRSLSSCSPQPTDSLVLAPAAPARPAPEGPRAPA
# How it was run: (§1)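 NIH-3T3 cells grown to 80% confluence in DMEM with 10% bovine calf serum and 1% penicillin/streptomycin/glutamine, transfected 18 h with human UII receptor plus β-galactosidase marker, then trypsinized and frozen. Thawed batches were quality-checked with control compound, then incubated with compounds or reference ligands for five days in 5% CO₂. Reporter enzyme activity read at 420 nm.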
# [2] = molecular target: T2, Urotensin-2 receptor (Homo sapiens, UniProt Q9UKP6); test: (§2) Agonist activity at human urotensin-2 receptor transfected in NIH3T3 cells after 5 days by R-SAT assay; how it was run: as §1
# T2 sequence (Q9UKP6 whole entry): T1 sequence (whole entry)
# [3] = molecular target: T1, Urotensin-2 receptor (Homo sapiens); test: as §2; how it was run: as §1
SMILES,Efficacy [1] [%],EC50 [2] [nM],further results
CN(C)CCC(NC(=O)C#Cc1ccccc1)c1ccc2ccccc2c1 (stereo not given),115,–,–
COc1ccc(CCC(=O)NC(CCN(C)C)c2ccc(C)cc2)cc1 (stereo not given),67,–,–
CN(C)CCC(NC(=O)Cc1ccc(C(F)(F)F)cc1)c1ccc2ccccc2c1 (stereo not given),40,–,–
CN(C)CCC(NC(=O)/C=C/c1ccc(C(F)(F)F)cc1)c1ccc(Cl)cc1 (stereo not given),133,129,–
Cc1ccc(C(CCN(C)C)NC(=O)C#Cc2ccccc2)cc1 (stereo not given),131,–,–
CN(C)CCC(NC(=O)CCc1ccc(C(F)(F)F)cc1)c1ccc2ccccc2c1 (stereo not given),75,372,–
Cc1ccc(C(CCN(C)C)NC(=O)CCc2ccc(C(F)(F)F)cc2)cc1 (stereo not given),60,–,–
Cc1ccc(C(CCN(C)C)NC(=O)/C=C/c2ccc(C(F)(F)F)cc2)cc1 (stereo not given),96,437,–
Cc1ccc(C(CCN(C)C)NC(=O)/C=C/c2ccccc2)cc1 (stereo not given),97,1550,–
CN(C)CCC(NC(=O)/C=C/c1ccc(C(F)(F)F)cc1)c1ccc2ccccc2c1 (stereo not given),117,135,–
COc1ccc(/C=C/C(=O)NC(CCN(C)C)c2ccc(C)cc2)cc1 (stereo not given),79,2000,–
COc1ccc(CCC(=O)NC(CCN(C)C)c2ccc3ccccc3c2)cc1 (stereo not given),113,1410,–
CN(C)CCC(NC(=O)CCc1ccc(C(F)(F)F)cc1)c1ccc(Cl)cc1 (stereo not given),73,–,–
COc1ccc(/C=C/C(=O)NC(CCN(C)C)c2ccc3ccccc3c2)cc1 (stereo not given),106,380,–
CN(C)CCC(NC(=O)/C=C/c1ccccc1)c1ccc2ccccc2c1 (stereo not given),116,–,–
Cc1ccc(C(CCN(C)C)NC(=O)Cc2ccc(C(F)(F)F)cc2)cc1 (stereo not given),25,–,–
COc1ccc(/C=C/C(=O)NC(CCN(C)C)c2ccc(Cl)cc2)cc1 (stereo not given),99,513,–
COc1ccc(CC(=O)NC(CCN(C)C)c2ccc3ccccc3c2)cc1 (stereo not given),–,–,Activity [1]: inactive; Activity [3]: inactive

# Continued, in another order:
Efficacy [1] [%],EC50 [2] [nM],SMILES,further results
83,–,Cc1ccc(C(CCN(C)C)NC(=O)Cc2ccccc2)cc1 (stereo not given),–
53,–,CN(C)CCC(NC(=O)Cc1ccc(C(F)(F)F)cc1)c1ccc(Cl)cc1 (stereo not given),–
124,–,CN(C)CCC(NC(=O)C#Cc1ccccc1)c1ccc(Cl)cc1 (stereo not given),–
65,–,COc1ccc(CC(=O)NC(CCN(C)C)c2ccc(Cl)cc2)cc1 (stereo not given),–
121,–,CN(C)CCC(NC(=O)Cc1ccccc1)c1ccc2ccccc2c1 (stereo not given),–
62,–,COc1ccc(CC(=O)NC(CCN(C)C)c2ccc(C)cc2)cc1 (stereo not given),–
139,–,CN(C)CCC(NC(=O)CCc1ccccc1)c1ccc(Cl)cc1 (stereo not given),–
76,–,CN(C)CCC(NC(=O)Cc1ccccc1)c1ccc(Cl)cc1 (stereo not given),–
128,–,CN(C)CCC(NC(=O)/C=C/c1ccccc1)c1ccc(Cl)cc1 (stereo not given),–
73,–,Cc1ccc(C(CCN(C)C)NC(=O)CCc2ccccc2)cc1 (stereo not given),–
107,–,CN(C)CCC(NC(=O)CCc1ccccc1)c1ccc2ccccc2c1 (stereo not given),–
101,–,COc1ccc(CCC(=O)NC(CCN(C)C)c2ccc(Cl)cc2)cc1 (stereo not given),–
